Measurements published in article PMC2877169 (Journal of medicinal chemistry, 2010).

Tests used:
P450 enzymes = settings: read-out: inhibition of P450 enzymes; previously reported weak inhibitor; cited from earlier work
T. cruzi amastigotes = assay: T. cruzi amastigote growth; format: cell-based, Trypanosoma cruzi; settings: relative to compound 1
[1] = target: rat protein farnesyltransferase (Rattus norvegicus, UniProt Q02293+Q04631); assay: Rat protein farnesyltransferase inhibition assay; format: biochemical; settings: for fold reduction in potency/affinity for protein farnesyltransferase compared to 1: relative to compound 1
[2] = target: recombinant Tc-L14DM (lanosterol 14α-demethylase) (Trypanosoma cruzi, UniProt Q7Z1V1); assay: Binding to recombinant Tc-L14DM by difference optical spectroscopy
recombinant Tc-L14DM (lanosterol 14α-demethylase), sequence (Q7Z1V1 whole entry): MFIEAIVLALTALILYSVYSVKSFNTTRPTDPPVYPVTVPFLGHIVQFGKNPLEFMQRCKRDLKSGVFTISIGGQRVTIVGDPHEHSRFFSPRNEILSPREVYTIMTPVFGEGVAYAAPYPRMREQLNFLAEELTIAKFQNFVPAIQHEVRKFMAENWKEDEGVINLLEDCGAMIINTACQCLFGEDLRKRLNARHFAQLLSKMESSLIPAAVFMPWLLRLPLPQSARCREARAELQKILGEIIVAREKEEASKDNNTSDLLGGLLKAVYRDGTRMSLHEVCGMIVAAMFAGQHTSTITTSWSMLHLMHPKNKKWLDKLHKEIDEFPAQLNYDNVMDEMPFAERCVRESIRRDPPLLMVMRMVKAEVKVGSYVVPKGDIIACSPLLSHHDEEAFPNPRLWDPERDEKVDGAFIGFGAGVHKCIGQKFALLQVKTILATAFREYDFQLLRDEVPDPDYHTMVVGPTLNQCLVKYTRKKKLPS
In short: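 Difference optical spectroscopy on recombinant T. cruzi lanosterol 14α-demethylase held at 1.4 μM, with test compound added at 200 nM – 2 uM; binding read from the difference spectra.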

| fold reduction in potency/affinity for protein farnesyltransferase compared to 1 [1] | IC50 [1] | SMILES | also measured |
| --- | --- | --- | --- |
| 100 fold | – | COC(c1ccc(Cl)cc1)(c1ccc2c(c1)c(-c1cccc(Cl)c1)cc(=O)n2C)c1cncn1C (stereo not shown) [Compound 3] | – |
| ~ 500 fold | – | COC(c1ccc(Cl)cc1)(c1ccc2c(c1)c(-c1ccccc1)cc(=O)n2C)c1cncn1C (stereo not shown) [Compound 10] | – |
| ~ 600 fold | – | COC(c1ccc(Cl)cc1)(c1ccc2c(c1)c(-c1cc(C)cc(C)c1)cc(=O)n2C)c1cncn1C (stereo not shown) [Compound 17] | – |
| ~ 1,500 fold | – | CCn1cncc1C(OC)(c1ccc(Cl)cc1)c1ccc2c(c1)c(-c1cccc(Cl)c1)cc(=O)n2C (stereo not shown) [Compound 26] | – |

More lines, now with the values behind:

| SMILES | fold reduction in potency/affinity for protein farnesyltransferase compared to 1 [1] | IC50 [1] | also measured |
| --- | --- | --- | --- |
| Cn1cncc1[C@@](N)(c1ccc(Cl)cc1)c1ccc2c(c1)c(-c1cccc(Cl)c1)cc(=O)n2C [Compound 1, tipifarnib] | – | – | IC50 (P450 enzymes): > 10000 nM |
| COC(c1ccc(Cl)cc1)(c1ccc2c(c1)c(-c1cccc(Cl)c1C)cc(=O)n2C)c1cncn1C (stereo not shown) [Compound 2] | – | – | fold more potent at killing T. cruzi amastigotes than 1 (T. cruzi amastigotes): about 10 fold |
| COC(c1ccc(Cl)cc1)(c1ccc2c(c1)c(-c1c(F)cccc1F)cc(=O)n2C)c1cncn1C (stereo not shown) [Compound 16, 4-(2,6-Difluorophenyl)-6-((4-chlorophenyl)(methoxy)(1-methyl-1H-imidazol-5-yl)methyl)-1-methylquinolin-2(1H)-one] | – | – | Kd [2]: < 1400 nM |
| Cc1c(Cl)cccc1-c1cc(=O)n(C)c2ccc(C(O)(c3ccc(Cl)cc3)c3cncn3C)cc12 (stereo not shown) [Compound 20, 4-(3-Chloro-2-methylphenyl)-6-((4-chlorophenyl)(hydroxy)(1-methyl-1H-imidazol-5-yl)methyl)-1-methylquinolin-2(1H)-one] | – | 796 nM | – |
| CNC(c1ccc(Cl)cc1)(c1ccc2c(c1)c(-c1cccc(Cl)c1C)cc(=O)n2C)c1cncn1C (stereo not shown) [Compound 23, 4-(3-chloro-2-methylphenyl)-6-((4-chlorophenyl)(methylamino)(1-methyl-1H-imidazol-5-yl)methyl)-1-methylquinolin-2(1H)-one] | – | 957 nM | – |
| CCn1cncc1C(O)(c1ccc(Cl)cc1)c1ccc2c(c1)c(-c1cccc(Cl)c1)cc(=O)n2C (stereo not shown) [Compound 27] | – | 30 nM | – |
